The values below come from ChEMBL document CHEMBL3526018, “Metabolites of PPI-2458, a selective, irreversible inhibitor of methionine aminopeptidase-2: structure determination and in vivo activity” (Drug Metab Dispos, 2013).

Activity calls are given as the source filed them. The calls are words filed in the database; no cut-off is given here.

Series [1] has as its target T1, Cytochrome P450 3A4 (Homo sapiens, UniProt P08684). As to the kind of experiment: Inhibition of CYP3A4 activity in human liver microsomes assessed as dibenzo fluuorescene oxidation up to 40 uM. The class given is ADME.
Series [2] concerns the target T1, Cytochrome P450 3A4. Nature of the series: Inhibition of CYP3A4 activity in human liver microsomes using midazolam as a substrate by LC/MS analysis. The class given is ADME.
Series [3] can be described thus: Tmax in non-Hodgkin lymphoma patient at 15 mg, po alternate days for 21 days. The class given is ADME, organism-based. As to conditions: human, in vivo. In a few lines:
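Non-Hodgkin lymphoma patients given oral capsules every other day for 21 days. Plasma sampled predose and at 15, 30 min and 1, 2, 3, 4, 6, 8, 24, 48 h after the first dose. Protein precipitated, extract reconstituted, parent and metabolites quantified by validated LC-MS/MS. CL/F and Vss/F derived from the administered dose.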

In series [4] the test system is Rattus norvegicus. Nature of the series: Inhibition of MetAP2 level in Sprague-Dawley rat lymph nodes assessed as free enzyme level at 0.3 mg/kg, iv by ELISA. The class given is functional, organism-based. On the set-up: dose 0.3 mg/kg. In a few lines:
(§1)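 Male Sprague-Dawley rats (200-225 g, n=3 per group) were dosed once IV at 0.3 mg/kg or PO at 0.3 or 3.0 mg/kg, in 11% HPCD in water. Blood, liver, lung, thymus and pooled non-mesenteric lymph nodes were taken at ~24 h and lysed or homogenized with NP-40. Free MetAP2 was measured by ELISA and expressed as % of vehicle.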

The subject of series [5] is Liver. As to the kind of experiment: Metabolic stability in rat liver S9 fraction assessed as retention time of glutathione conjugate at 5 mM by LC/MS analysis. The class given is ADME, subcellular. As to conditions: s9, 5000 µM.
Series [6] concerns Liver microsome. As to the kind of experiment: Metabolic stability in dog liver microsomes assessed as retention time of ((3R,4S,5S,6R)-5-methoxy-4-((2R,3R)-2-methyl-3-(3-methylbut-2-en-1-yl)oxiran-2-yl)-1-oxaspiro[2.5]octan-6-yl ((R)-1-amino-3-hydroxy-3-methyl-1-oxobutan-2-yl)carbamate) at 5 mM by LC/MS analysis. The following applies: 5000 µM. The class given is ADME, Canis lupus familiaris.

A short description of series [7]: Metabolic stability in monkey liver microsomes assessed as retention time of ((3R,4S,5S,6R)-4-((2R,3R)-3-(((R)-3,3-dimethyloxiran-2-yl)methyl)-2-methyloxiran-2-yl)-5-methoxy-1-oxaspiro[2.5]octan-6-yl ((R)-1-amino-3-methyl-1-oxobutan-2-yl)carbamate) at 5 mM by LC/MS analysis. The class given is ADME, Macaca mulatta. As to conditions: rhesus monkey, 5000 µM. The essentials: (§2)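 Liver microsomes (pooled male/female) in 100 mM KPO4 pH 7.4 with PPI-2458 (5 mM stock), pre-incubated 5 min at 37°C, then 10 mM NADPH added; 20 min at 37°C with shaking. Time-zero and no-NADPH controls. Quenched with CH3CN; supernatant dried and redissolved in water. Analysed by LC-MS, ESI+ full scan 300–800 amu, C18 column, 10→50% B gradient.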

Series [8] can be described thus: Metabolic stability in monkey liver microsomes assessed as retention time of ((3R,4S,5S,6R)-4-((2R,3R)-3-((E)-4-hydroxy-3-methylbut-2-en-1-yl)-2-methyloxiran-2-yl)-5-methoxy-1-oxaspiro[2.5]octan-6-yl((R)-1-amino-3-methyl-1-oxobutan-2-yl)carbamate) at 5 mM by LC/MS analysis. The class given is ADME, Macaca mulatta. The following applies: rhesus monkey, 5000 µM. In a few lines:
as §2

Series [9] relates to Liver microsome. Nature of the series: Metabolic stability in human liver microsomes assessed as retention time of ((3R,4S,5S,6R)-5-methoxy-4-((2R,3R)-2-methyl-3-(3-methylbut-2-en-1-yl)oxiran-2-yl)-1-oxaspiro[2.5]octan-6-yl ((R)-1-amino-3-hydroxy-3-methyl-1-oxobutan-2-yl)carbamate) at 5 mM by LC/MS analysis. The class given is ADME. The following applies: 5000 µM. In a few lines: as §2

Series [10] deals with Rattus norvegicus. Nature of the series: Inhibition of MetAP2 level in Sprague-Dawley rat lung assessed as free enzyme level at 0.3 mg/kg, po by ELISA. The class given is functional, organism-based. On the set-up: dose 0.3 mg/kg. In a few lines: as §1
The subject of series [11] is Rattus norvegicus. As to the kind of experiment: Inhibition of MetAP2 level in Sprague-Dawley rat liver assessed as free enzyme level at 3 mg/kg, po by ELISA. The class given is functional, organism-based. Details: dose 3 mg/kg. The essentials:
as §1

Series [12] concerns Rattus norvegicus. As to the kind of experiment: Inhibition of MetAP2 level in Sprague-Dawley rat lung assessed as free enzyme level at 3 mg/kg, po by ELISA. The class given is functional, organism-based. Details: dose 3 mg/kg. The essentials: as §1
In series [13] the test system is Rattus norvegicus. Nature of the series: Inhibition of MetAP2 level in Sprague-Dawley rat whole blood assessed as free enzyme level at 3 mg/kg, po by ELISA. The class given is functional, organism-based. On the set-up: dose 3 mg/kg. In a few lines: as §1
In series [14] the test system is Liver. Nature of the series: Metabolic stability in mouse liver microsomes assessed as retention time of ((3R,4S,5S,6R)-4-((2R,3R)-3-((E)-4-hydroxy-3-methylbut-2-en-1-yl)-2-methyloxiran-2-yl)-5-methoxy-1-oxaspiro[2.5]octan-6-yl((R)-1-amino-3-methyl-1-oxobutan-2-yl)carbamate) at 5 mM by LC/MS analysis. The following applies: 5000 µM. The class given is ADME. In a few lines: as §2

Series [15] deals with CYP3A5 (Homo sapiens). Nature of the series: Activity of human recombinant CYP3A5 assessed as ((3R,4S,5S,6R)-4-((2R,3R)-3-((E)-4-hydroxy-3-methylbut-2-en-1-yl)-2-methyloxiran-2-yl)-5-methoxy-1-oxaspiro[2.5]octan-6-yl((R)-1-amino-3-methyl-1-oxobutan-2-yl)carbamate) formation. As to conditions: recombinant enzyme.
The test system of series [16] is CYP3A5 (Homo sapiens). As to the kind of experiment: Activity of human recombinant CYP3A5 assessed as ((3R,4S,5S,6R)-4-((2R,3R)-3-(((R)-3,3-dimethyloxiran-2-yl)methyl)-2-methyloxiran-2-yl)-5-methoxy-1-oxaspiro[2.5]octan-6-yl ((R)-1-amino-3-methyl-1-oxobutan-2-yl)carbamate) formation. As to conditions: recombinant enzyme.
The test system of a further series is CYP3A4 (Homo sapiens). Nature of the series: Activity of human recombinant CYP3A4 assessed as ((3R,4S,5S,6R)-4-((2R,3R)-3-(((S)-3,3-dimethyloxiran-2-yl)methyl)-2-methyloxiran-2-yl)-5-methoxy-1-oxaspiro[2.5]octan-6-yl ((R)-1-amino-3-methyl-1-oxobutan-2-yl)carbamate) formation. As to conditions: recombinant enzyme.
Series [17] concerns CYP3A5 (Homo sapiens). Nature of the series: Activity of human recombinant CYP3A5 assessed as ((3R,4S,5S,6R)-4-((2R,3R)-3-(((S)-3,3-dimethyloxiran-2-yl)methyl)-2-methyloxiran-2-yl)-5-methoxy-1-oxaspiro[2.5]octan-6-yl ((R)-1-amino-3-methyl-1-oxobutan-2-yl)carbamate) formation. The following applies: recombinant enzyme.
Series [18] relates to CYP3A5 (Homo sapiens). Nature of the series: Ratio of Vmax to Km for human recombinant CYP3A5 assessed as ((3R,4S,5S,6R)-4-((2R,3R)-3-(((S)-3,3-dimethyloxiran-2-yl)methyl)-2-methyloxiran-2-yl)-5-methoxy-1-oxaspiro[2.5]octan-6-yl ((R)-1-amino-3-methyl-1-oxobutan-2-yl)carbamate) formation. The following applies: recombinant enzyme.
Series [19] has as its system CYP3A5 (Homo sapiens). Nature of the series: Activity of human recombinant CYP3A5 assessed as ((3R,4S,5S,6R)-4-((2R,3R)-3-(((R)-3,3-dimethyloxiran-2-yl)methyl)-2-methyloxiran-2-yl)-5-methoxy-1-oxaspiro[2.5]octan-6-yl ((R)-1-amino-3-methyl-1-oxobutan-2-yl)carbamate) formation per pmol of enzyme.

T1 sequence (P08684 whole entry): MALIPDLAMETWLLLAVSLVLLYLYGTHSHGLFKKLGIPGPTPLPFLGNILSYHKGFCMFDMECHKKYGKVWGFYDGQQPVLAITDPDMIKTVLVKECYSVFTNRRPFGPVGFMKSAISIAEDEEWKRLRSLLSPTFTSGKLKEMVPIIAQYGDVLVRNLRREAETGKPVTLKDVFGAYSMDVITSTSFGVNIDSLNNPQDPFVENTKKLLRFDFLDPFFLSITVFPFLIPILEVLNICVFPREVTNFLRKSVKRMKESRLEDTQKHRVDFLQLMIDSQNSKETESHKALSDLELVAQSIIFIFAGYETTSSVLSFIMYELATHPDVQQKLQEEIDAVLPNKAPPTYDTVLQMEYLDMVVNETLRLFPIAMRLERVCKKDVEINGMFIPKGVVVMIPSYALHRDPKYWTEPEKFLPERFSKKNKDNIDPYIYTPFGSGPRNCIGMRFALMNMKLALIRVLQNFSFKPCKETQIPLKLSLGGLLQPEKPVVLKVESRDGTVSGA

Regarding `CO[C@@H]1[C@H](OC(=O)N[C@@H](C(N)=O)C(C)C)CC[C@]2(CO2)[C@H]1[C@@]1(C)O[C@@H]1CC=C(C)C` [PPI-2458], the “inhibition (INH)” value on Cytochrome P450 3A4 [1] was “Not Active”. On Cytochrome P450 3A4 [2], the Ki turned out to be 58 µM. Moreover, in [3], the Tmax is 36 min. Also, the inhibition result in the series on Rattus norvegicus [4], with Rattus norvegicus [10], in the series with Rattus norvegicus [11], with Rattus norvegicus [12] and in the series on Rattus norvegicus [13] was “Active” each time. For the same molecule, the Retention_time in the series on Liver [5] turned out to be 20.8 min. The Drug metabolism entry (in the series on Liver microsome [6]; in [7]; in series [8]; in the series on Liver microsome [9]; with Liver [14]) was “metabolite_detected” throughout. The Km with CYP3A5 (Homo sapiens) [15] turned out to be 26 µM; in the series on CYP3A5 (Homo sapiens) [16] it was 17 µM; in the series on CYP3A4 (Homo sapiens), 15 µM; in the series on CYP3A5 (Homo sapiens) [17] it was 17 µM. Further, the Vmax/Km in the series with CYP3A5 (Homo sapiens) [18] is 0.09 µL/min. In the series with CYP3A5 (Homo sapiens) [19], the maximal velocity (Vmax) was determined as 2.86 pmol/min.
